# Sampled rows, rich in hits. Any-hit rate of the full collection: about 1.9%.
# TbHK1 inh = Trypanosoma brucei hexokinase 1 inhibitors, primary screen, biochemical, G6PDH-coupled NADH absorbance, MLSCN library | 0.11% of 220,000 active | recombinant TbHK1, G6PDH-coupled NADH A340 | hexokinase 1 [Trypanosoma brucei] | inhibition, % at 10 µM;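 active means inhibition of 50% or more in the single-dose primary screen; inactive means inhibition below 50%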
# RanGTP-Impb inh = inhibitors of RanGTP-importin-beta interaction, primary screen, biochemical, FRET, CFP-Ran, YFP-importin-beta, homogeneous | Ran GTPase (GTP-bound) - importin-beta complex | cell-free CFP-Ran/YFP-importin-beta FRET ratio | inhibition, % (no concentration beside the values) | 1.1% of 300,000 active | AID 2216, 2009;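 active means more than half of the replicate wells show a fall in the fluorescence ratio signal beyond about 16%, limit read from the data, passing the limit was not always enough; inconclusive means exactly half of the replicate wells pass the set limit; inactive means fewer than half of replicates pass the limit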;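 further: 0% = DMSO wells and 100% = Ran loaded with GDP instead of GTP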
# Runt-CBFb FRET = inhibitors of RUNX1 Runt–CBFb binding, primary screen, biochemical, FRET, Cerulean-Runt, Venus-CBFb, uHTS; Cerulean-Runt/Venus-CBFb FRET ratio 530/480, 1 h; 0.46% of 220,000 active; AID 1496, 2009; inhibition, % at 20 µM; Runt-related transcription factor 1 (Homo sapiens) + Core-binding factor subunit beta …;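 active means inhibition over about 50% at 20 µM in the single-dose screen, limit read from the data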;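 further: 0% = DMSO wells and 100% = excess unlabeled CBFb competitor control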
# Target sequence (Q01196 whole entry, looked up): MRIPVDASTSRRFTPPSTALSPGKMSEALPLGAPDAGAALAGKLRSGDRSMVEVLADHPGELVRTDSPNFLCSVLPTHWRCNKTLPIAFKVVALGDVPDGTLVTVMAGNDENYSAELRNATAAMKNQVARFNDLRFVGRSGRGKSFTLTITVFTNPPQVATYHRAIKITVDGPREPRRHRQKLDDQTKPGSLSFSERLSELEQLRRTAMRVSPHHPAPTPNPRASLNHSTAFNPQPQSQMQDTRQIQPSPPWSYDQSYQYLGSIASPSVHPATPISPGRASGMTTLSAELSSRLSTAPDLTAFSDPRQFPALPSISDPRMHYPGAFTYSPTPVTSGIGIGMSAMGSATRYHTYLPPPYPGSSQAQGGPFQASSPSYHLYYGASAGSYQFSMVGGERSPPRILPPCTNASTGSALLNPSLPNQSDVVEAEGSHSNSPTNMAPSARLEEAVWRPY
# Target sequence (Q13951 whole entry, looked up): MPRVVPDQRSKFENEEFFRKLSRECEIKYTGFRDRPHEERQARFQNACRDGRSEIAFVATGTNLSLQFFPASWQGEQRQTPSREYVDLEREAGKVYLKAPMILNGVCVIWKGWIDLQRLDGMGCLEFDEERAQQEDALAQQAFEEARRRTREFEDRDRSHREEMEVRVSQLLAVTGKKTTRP
#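 Assay system: Cerulean-Runt domain fusion protein, energy donor; Signal: fluorescence energy transfer, 422 nm excitation, 530/480 nm emission; Timing: 1 h compound exposure, room temperature; Control set: unlabeled CBFb; Medium: Tris buffer pH 7.5 with salts and BSA; Compound: single test concentration of 20 µM, 1% DMSO final; Probe or stimulus: Venus-CBFb 100 nM.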
# Hck Nef HTS = inhibitors of Nef-activated human Hck kinase, primary screen, biochemical, Z-Lyte FRET, 384-well, Hck-YEEI. Recombinant Hck-YEEI plus Nef, Z-Lyte FRET kinase assay. 0.68% of 220,000 active. inhibition, % at 20 µM. Tyrosine-protein kinase HCK (Homo sapiens), P08631;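 active means Hck-Nef kinase inhibition above about 50%, limit read from the data; inactive means inhibition below that limit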;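 further: 0% = DMSO with Hck plus Nef and 100% = Hck alone without Nef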
# Runt-SMMHC FRET = inhibitors of RUNX1 Runt–CBFb-SMMHC binding, primary screen, biochemical, FRET, Cerulean-Runt, Venus-CBFb-SMMHC, uHTS; Cerulean-Runt/Venus-CBFb-SMMHC FRET ratio 530/480, 1 h; 0.74% of 220,000 active; inhibition, % at 20 µM; Runt-related transcription factor 1 (Homo sapiens) + Core-binding factor subunit beta …;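 active means mean inhibition across duplicate retests at 20 µM reaching about 50%, limit read from the data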;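 further: 0% = DMSO wells and 100% = wells with excess untagged CBFb-SMMHC; inhibitors lower the FRET ratio by blocking Runt binding to CBFb-SMMHC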
# * marks the source's active call; other numbers are inactive results; ? = inconclusive; . = no result given; + = active, no number.
SMILES,TbHK1 inh,RanGTP-Impb inh,Runt-CBFb FRET,Hck Nef HTS,Runt-SMMHC FRET
N#Cc1cc2cc3c(cc2nc1N1CCCCC1)OCCO3,1,59*,34,-14,107*
CC(=O)Oc1c(-c2ccco2)oc2ccccc2c1=O,-28,13,20,-118,92*
COC(=O)C1=CN(CC2CCCO2)C=C(C(=O)OC)C1c1ccccc1C(F)(F)F (centres undefined),-4,62*,106*,31,82*
CCN1CCN(C2=CC3=CC(=C(C#N)C#N)CCC3CC2)CC1 (centres undefined),10,.,-115,0,86*
Cc1cccn2c(=O)c3cc(C(=O)NCCN4CCOCC4)c(=N)n(CCc4ccccc4)c3nc12,-10,185*,11,61*,41
Cc1cccc(-n2c3nc(=O)[nH]c(=O)c-3cc3cc([N+](=O)[O-])ccc32)c1,-11,2,21,7,55*
O=C(O)C1CCCC2CN3CCc4c([nH]c5ccccc45)C3C(O)C21 (centres undefined),.,30*,.,.,.
N#Cc1cc(Cl)c(N2CCOCC2)cc1C#N,-14,4,0,0,-3
N=c1c(C(=O)NCC2CCCO2)cc2c(=O)n3ccccc3nc2n1Cc1ccccc1Cl (centres undefined),.,188*,.,.,.
O=C(NC(=S)NCCO)c1sc2ccccc2c1Cl,1,-2,3,0,-7
COc1ccc(CNS(=O)(=O)CCNC(=O)c2ccc(OC)cc2)cc1,.,4,.,.,.
COc1cccc(CC2(CO)CCN(S(=O)(=O)N(C)C)CC2)c1,3,18*,0,7,-5
N=c1oc2ccc3ccccc3c2cc1-c1nc(-c2ccccc2)cs1,-5,73*,22,2,29
O=C(c1ccc(N2C(=O)C3C4CC(C(Br)C4Br)C3C2=O)cc1)N1CCCCC1 (centres undefined),.,4,.,.,.
Cc1cccn2c(=O)c3cc(C#N)c(=NC(=O)c4cccs4)n(CC(C)C)c3nc12,-17,151*,39,16,88*
CC1(C)CC(=O)C=C(NNC(=O)c2ccc(N)cc2)C1,-7,-1,0,7,3
COc1ccc(CCN(C)C(=O)c2cnc(C)cn2)cc1OC,.,-2,.,.,.
c1ccc(CSc2ccc(-c3ccco3)nn2)cc1,-2,1,41,0,34
COC(=O)C1=C(N)Oc2cc(C)n(CC3CCCO3)c(=O)c2C1c1ccccc1OC (centres undefined),1,5,2,0,-2
NC(=O)c1c(NC(=O)C2COc3ccccc3O2)sc2c1CCN(Cc1ccccc1)C2 (centres undefined),-8,-3,110*,25,137*
CCCCn1c(NC(=O)c2ccc(F)cc2)c(C#N)c2nc3ccccc3nc21,.,18*,.,.,.
CC(=O)c1cccc(CN2CCC(C(=O)Nc3ccc(-c4cccc(C)c4)cc3)CC2)c1,.,5,.,.,.
CN(Cc1ccon1)C(=O)C1CCN(C2CCN(CCCc3ccccc3)CC2)CC1,.,0,.,.,.
COc1cc(/C=C(/C#N)c2nc(-c3cc4ccccc4oc3=O)cs2)cc([N+](=O)[O-])c1O,7,.,-14,114*,-29
CC(=O)N(CN1C(=O)c2ccccc2C1=O)c1ccccc1,1,0,1,4,4
SMILES,TbHK1 inh,RanGTP-Impb inh,Runt-CBFb FRET,Hck Nef HTS,Runt-SMMHC FRET
CC(C)c1c(C(=O)N/N=C/c2ccc(OCc3ccccc3)cc2)nnn1-c1nonc1N,.,+,.,.,.
O=C(O)c1ccc(N/N=C/c2ccc(-c3ccccc3)cc2)cc1,-18,5,3,33,11
COC(=O)c1c(NC(=O)COC(=O)[C@@H](NS(=O)(=O)c2cccc(Cl)c2)C(C)C)sc2c1CCC2,-8,4,-2,-35,0
CN1CCc2c(sc3c2C(=O)NC(c2ccco2)N3)C1 (centres undefined),-25,113*,127*,2,38
COc1cccc(/C=N/NC(=O)CNC(=O)c2ccc(S(=O)(=O)N3CCCC3)cc2)c1OC,-1,3,1,20,-4
C=CCc1ccccc1OCC(=O)O,-9,3,2,9,-8
COCCCNC(=O)C(C#N)c1nc2ccccc2nc1N1CCN(Cc2ccccc2)CC1 (centres undefined),-8,?,24,-17,24
O=C(CNC(=O)Cn1ccc2ccccc2c1=O)NCCCN1CCN(c2cccc(Cl)c2)CC1,-16,21*,-2,0,-8
c1ccc(-c2nnc(SCC3CCCO3)nc2-c2ccccc2)cc1 (centres undefined),-11,26*,-2,6,-4
CCC(=O)NC(=S)NNC(=O)c1ccc(O)cc1,-5,-2,.,20,.
O=S(=O)(c1ccc(OC(F)(F)F)cc1)N1CCCC(N2CCOCC2)C1 (centres undefined),.,0,.,.,.
Cc1ccc(S(=O)(=O)c2cc3c(=O)n4cccc(C)c4nc3n(Cc3ccncc3)c2=N)cc1,.,112*,.,.,.
COc1cccc(C(=O)NNc2c3ccccc3nc3ccccc23)c1,.,16*,.,.,.
CCOc1ccc(/C=C2/SC(=S)N(C(C(=O)O)c3ccccc3)C2=O)cc1OCC (centres undefined),1,.,-40,62*,-121
Cn1nccc1C(=O)Nc1sc2c(c1C#N)CCCC2,.,-3,.,.,.
CCCCOC(=O)C(C#N)c1nc2ccccc2nc1N1CCN(Cc2ccc3c(c2)OCO3)CC1 (centres undefined),-6,.,43,-1,75*
CC(=O)c1ccc(S(=O)(=O)NCc2ccc(C(=O)NCC(c3ccccc3)N(C)C)cc2)cc1 (centres undefined),.,3,.,.,.
CCOC(=S)NC(=O)c1sc2ccccc2c1Cl,-1,53*,0,2,2
COCCCn1c(=N)c(C(=O)NCC2CCCO2)cc2c(=O)n3cccc(C)c3nc21 (centres undefined),-18,177*,19,196*,60*
Cc1c(NS(=O)(=O)c2ccc3c(c2)OCCO3)cccc1-c1nc2cccnc2s1,-6,-2,6,3,-6
CCC(C)n1c(=N)c(C#N)cc2c(=O)n3cc(C)ccc3nc21 (centres undefined),-4,5,.,28,.
Cc1cc(=O)n2nc(N3CCCC3C(=O)Nc3cccc(F)c3)sc2n1 (centres undefined),.,-1,.,.,.
COc1ccc2nc3cccc(OC)c3nc2c1,0,-10,-6,3,-34
CC(=O)NC(CC(=O)N1CCN(C(C)=O)CC1)c1ccccc1 (centres undefined),.,2,.,.,.
COCCn1c(N)c(C#N)c2nc3ccccc3nc21,-14,71*,108*,26,57*

# Screening results: PubChem BioAssay, several laboratories
